This excerpt belongs to a sample that is enriched for hits.
XBP1 UPR activ – adaptive UPR (XBP1) activation; CHO-XBP1 luciferase reporter, IRE1-XBP1 UPR activation, luminescence; percent of tunicamycin response, DMSO as zero; activation, % at 20 µM; 330,000 compounds, 0.33% hits; AID 463104;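 active means versus positive control, 20 µM dose yields 30% or more activation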;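 further: 100% = tunicamycin at 10 µg/mL and 0% = DMSO only wells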
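assay system = CHO-XBP1 luciferase reporter cells | amount = 1000 cells/well | buffer or medium = F12 plus 10% FBS | compound dosing = single point, 20 µM final compound, 1% DMSO | incubation = 16-18 h cell attachment at 37 °C, then 6 h compound exposure | detection = Steady-Glo luminescence read | controls = tunicamycin 10 µg/mL and vehicle-only wells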
TLR4 MyD88 comp – blocks binding of human TLR4 to MyD88 | inhibition, % at 8.4 µM | HeLa CL3-4 TLR4/MyD88 BLA complementation, FRET ratio | AID 861 | O00206+Q99836 | 200,000 compounds, 0.18% hits; in the data active means inhibition above about 25%;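 further: 0% = vehicle and 100% = reference inhibitor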
TLR9-MyD88 inh – blocks human TLR9 binding to MyD88; Q9NR96+Q99836; inhibition, % at 4.98 µM; CHO BLA complementation TLR9-MyD88, CCF4 FRET ratio; 340,000 compounds, 0.21% hits;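 active means inhibition above the mean over all tested compounds plus 3 SD, cut at about 21% in these data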;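 further: 0% = DMSO only wells and 100% = clavulanate BLA inhibitor control wells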
CHOP UPR activ – apoptotic UPR (CHOP) activation; activation, % at 10 µM; CHO-CHOP luciferase reporter, luminescence; percent of tunicamycin response over DMSO baseline; 330,000 compounds, 0.34% hits; AID 449763;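 active means at 10 µM dose, activation of 40% or more, normalized to positive control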;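 further: 100% = tunicamycin at 10 µg/mL and 0% = DMSO alone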
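Dosing – one dose, 10 µM in 0.5% DMSO · System – CHO-CHOP cells, stable luciferase reporter of PERK-eIF2a-CHOP signalling · Input – 500 cells/well · Control set – tunicamycin 10 µg/mL final as positive, DMSO-only wells as negative · Timing – 6 h compound treatment, 37 °C · Measure – % activation vs tunicamycin · Technique – luminescence read with Steady-Glo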
CHOP inh – CHOP inhibition in unfolded protein response; CHO-K1 CHOP-promoter luciferase, tunicamycin-induced, 15-18 h; inhibition, % at 10 µM; 220,000 compounds, 3.8% hits;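 active means compounds that reduced the stress-induced luciferase reporter signal by more than about 70% of percent inhibition, limit read from the data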;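 further: 0% = tunicamycin plus vehicle and 100% = wells without tunicamycin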
NOD2-RIPK2 inh – blocks binding of human NOD2 to RIPK2; O43353; CHO BLA complementation NOD2-RIPK2, CCF4 ratio; inhibition, % at 4.98 µM; 360,000 compounds, 0.38% hits; AID 624267; in the data active means inhibition above about 21%;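 further: 0% = vehicle only and 100% = reference blocker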
CHOP UPR conf – apoptotic UPR (CHOP) activation, confirmed | AID 463112 | activation, % at 10 µM | CHO-CHOP cells, CHOP-luciferase reporter luminescence; percent of tunicamycin response, DMSO as zero | 1,000 compounds, 64% hits | shares compounds with CHOP UPR activ; in the data active means activation above about 33%;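 further: 0% = DMSO wells and 100% = tunicamycin 10 µg/mL wells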
An asterisk follows results filed as active.

Results for COc1ccc(/C=N/Nc2nnc(Cc3ccc(OC)c(OC)c3)c(=O)[nH]2)cc1OC ?
XBP1 UPR activ: 2; TLR4 MyD88 comp: 3; TLR9-MyD88 inh: -4; CHOP UPR activ: -1; CHOP inh: 18; NOD2-RIPK2 inh: 6

How did O=C(CCN1C(=O)/C(=C/c2cccs2)SC1=S)N1CCCCC1 do in these assays?
XBP1 UPR activ: -3; TLR9-MyD88 inh: -8; CHOP UPR activ: 40*; NOD2-RIPK2 inh: -8; CHOP UPR conf: 23

What do the screens show for `CC(=O)Oc1ccc(Cn2c(C)c(C(=O)NCc3cccc(C(F)(F)F)c3)sc2=O)cc1`?
NOD2-RIPK2 inh: 10

What do the screens show for `CSc1nnc(NC(=O)c2nc(S(=O)(=O)Cc3cccc(C)c3)ncc2Cl)s1`?
XBP1 UPR activ: -6; TLR9-MyD88 inh: 10; CHOP UPR activ: 55*; NOD2-RIPK2 inh: 14; CHOP UPR conf: 75*

What do the screens show for `c1ccc(CNc2nc(-c3ccccn3)nc3ccccc23)cc1`?
XBP1 UPR activ: 13; TLR9-MyD88 inh: 2; CHOP UPR activ: 40*; NOD2-RIPK2 inh: 0; CHOP UPR conf: 15

Results for O=C(O)c1ccc(N=NNc2cccc([N+](=O)[O-])c2)cc1 ?
XBP1 UPR activ: 0; TLR4 MyD88 comp: 2; TLR9-MyD88 inh: -7; CHOP UPR activ: 3; CHOP inh: 6; NOD2-RIPK2 inh: -2

What do the screens show for `COc1cccc(CN2C(=O)C3CCCN3c3ccc(S(=O)(=O)N4CCOCC4)cc32)c1` (centres undefined)?
XBP1 UPR activ: 0; TLR4 MyD88 comp: 12; CHOP UPR activ: 0; CHOP inh: -1

What do the screens show for `CCn1c(-c2ccc3[nH]c(C)c(C)c3c2)n[nH]c1=S`?
XBP1 UPR activ: -4; TLR4 MyD88 comp: 6; TLR9-MyD88 inh: -2; CHOP UPR activ: 1; CHOP inh: 22; NOD2-RIPK2 inh: -6

Results for O=S(=O)(c1ccc(S(=O)(=O)N2CCCC3(CCCCC3)C2)cc1)N1CCCCC1 ?
XBP1 UPR activ: 20; TLR4 MyD88 comp: 7; TLR9-MyD88 inh: 3; CHOP UPR activ: 52*; CHOP inh: 33; NOD2-RIPK2 inh: -10; CHOP UPR conf: 2

Results for O=C(CCN1C(=O)C2C3C=CC(C4CC34)C2C1=O)Oc1cccc2cccnc12 (centres undefined) ?
XBP1 UPR activ: 10; TLR4 MyD88 comp: -6; TLR9-MyD88 inh: -7; CHOP UPR activ: 72*; CHOP inh: 48; NOD2-RIPK2 inh: -5; CHOP UPR conf: 60*

Results for OC(c1ccc(Cl)c(F)c1)c1ncc(-c2cccc3ccccc23)[nH]1 (centres undefined) ?
NOD2-RIPK2 inh: 5

What do the screens show for `Cc1occc(=O)c1OC(=O)Nc1ccccc1`?
XBP1 UPR activ: 1; TLR4 MyD88 comp: -6; TLR9-MyD88 inh: 3; CHOP UPR activ: 2; CHOP inh: 4; NOD2-RIPK2 inh: 0

Results for COc1ccc(NC(=O)c2ccc(-c3nn(C)c(=O)c4ccccc34)cc2)cc1C(N)=O ?
XBP1 UPR activ: -1; TLR9-MyD88 inh: -3; CHOP UPR activ: 7; CHOP inh: 3; NOD2-RIPK2 inh: -6

Results for Cc1cccc(/C=C/C(=O)c2ccc([N+](=O)[O-])o2)c1 ?
XBP1 UPR activ: -7; TLR9-MyD88 inh: 4; CHOP UPR activ: 217*; NOD2-RIPK2 inh: 6; CHOP UPR conf: 142*

How did CCOC(=O)C1CC(c2ccccc2)=NN1c1ccccc1 (centres undefined) do in these assays?
TLR9-MyD88 inh: -3; NOD2-RIPK2 inh: 1

Results for C=CC(=O)Nc1cccc(N(C)c2ccnc(Nc3ccc(N4CCN(C)CC4)cc3)n2)c1 ?
TLR9-MyD88 inh: 1; NOD2-RIPK2 inh: -12

How did CCc1cccc2c(C(=O)CCl)c[nH]c12 do in these assays?
XBP1 UPR activ: 0; TLR4 MyD88 comp: 1; TLR9-MyD88 inh: -10; CHOP UPR activ: 84*; CHOP inh: -141; NOD2-RIPK2 inh: -4; CHOP UPR conf: 66*

Results for C[C@H](O)[C@@H]1C(=O)N2CCc3ccc(N4CCN(C)CC4)cc3[C@@H]2C[C@@H]1N(C)C(=O)c1ccco1 ?
TLR9-MyD88 inh: 10; NOD2-RIPK2 inh: 4

What do the screens show for `ClC1=C(Cl)C(Cl)=C(Cl)C1=C/C=C/c1ccccc1`?
XBP1 UPR activ: 30; TLR9-MyD88 inh: -8; CHOP UPR activ: 55*; CHOP inh: 95*; NOD2-RIPK2 inh: 2; CHOP UPR conf: 29

Results for Cn1nnnc1Sc1ncnc2scc(-c3cc4ccccc4o3)c12 ?
XBP1 UPR activ: -7; TLR9-MyD88 inh: 14; CHOP UPR activ: 86*; NOD2-RIPK2 inh: 13; CHOP UPR conf: 118*

How did Cc1ccccc1COCCN1CCN(S(=O)(=O)c2ccccc2)CCC1=O do in these assays?
XBP1 UPR activ: -2; TLR9-MyD88 inh: 1; CHOP UPR activ: 0; CHOP inh: -5; NOD2-RIPK2 inh: -2

How did Cc1cc(C(=O)c2ccccc2)c(NC(=O)CCl)s1 do in these assays?
XBP1 UPR activ: 3; TLR4 MyD88 comp: 4; TLR9-MyD88 inh: -7; CHOP UPR activ: 45*; CHOP inh: -152; NOD2-RIPK2 inh: -3; CHOP UPR conf: 4

How did COc1ccccc1OCCN1CSC(=S)N(C)C1 do in these assays?
XBP1 UPR activ: -3; TLR4 MyD88 comp: -3; TLR9-MyD88 inh: -14; CHOP UPR activ: 82*; CHOP inh: 29; NOD2-RIPK2 inh: -11; CHOP UPR conf: 28

What do the screens show for `ONC(=NCc1ccccc1)c1ccccc1`?
TLR9-MyD88 inh: 10; NOD2-RIPK2 inh: -10

How did O=C(NC1CCCC1)C(c1ccc(F)cc1)N(Cc1ccc(Cl)cc1)C(=O)CCl (centres undefined) do in these assays?
XBP1 UPR activ: 2; TLR4 MyD88 comp: -1; TLR9-MyD88 inh: 0; CHOP UPR activ: 149*; CHOP inh: 106*; NOD2-RIPK2 inh: 1; CHOP UPR conf: 70*

Results for O=C(CCNc1ccc(F)cc1)c1cccc([N+](=O)[O-])c1 ?
XBP1 UPR activ: -2; TLR4 MyD88 comp: 5; TLR9-MyD88 inh: 2; CHOP UPR activ: 2; CHOP inh: -2; NOD2-RIPK2 inh: -10

Assay outcomes (PubChem BioAssay)
